Structures are written as SMILES. pIC50: −log10 of the molar value. Like-named read-outs stand apart in the source and are kept apart here.

In experiment [1] the test system is PARP. Particulars: cited from earlier work.
Experiment [2] relates to purified kinases. Conditions: cited from earlier work; for inhibition of certain kinases: high concentrations, cell-free conditions.
Experiment [3] concerns MPN erythroid and myeloid progenitors. As to the kind of experiment: Colony forming assay, mononuclear cells from MPN patients. It counts as cell-based, human. Particulars: for pIC50: Homo sapiens. In outline:
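Peripheral-blood mononuclear cells from patients, Ficoll-Hypaque purified, washed into RPMI 1640 and mixed with methylcellulose medium containing PARP inhibitor (0, 0.5, 1, 2.5, 5, 10, 20 μM or 0, 0.25, 0.5, 1, 2, 5 μM; DMSO 0.1%). 1–5 × 10^5 cells per plate, 2–4 replicate plates, 37 °C, 5% CO2. Colonies (>40 cells) scored at 10–14 days (some CMMoL at 5–7 days). IC50 is 50% of diluent-control colonies, from linear regression after exponential transformation.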

On to `O=C(c1cc(Cc2n[nH]c(=O)c3ccccc23)ccc1F)N1CCN(C(=O)C2CC2)CC1` [Olaparib], for which the “more potent in vitro (olaparib relative to veliparib)” value in experiment [1] is reported as “roughly 10 fold”. The “off-target kinase inhibitory activity” value in experiment [2] is recorded as “lacks this off-target kinase inhibitory activity”.
Take `C[C@]1(c2nc3c(C(N)=O)cccc3[nH]2)CCCN1` [Veliparib]: the pIC50 was 5.52 in experiment [3] (read-out: IC50 values averaging, CML samples); 5.52 in experiment [3] (read-out: IC50 values averaging, CMMoL samples); 5.24 in experiment [3] (read-out: mean IC50, JAK2V617F mutated samples); greater than 5.70 in experiment [3] (read-out: veliparib IC50s, 5 of 16 individual JAK2 mutated samples). Besides, the “IC50 lower in MPN samples than in normal controls” value in experiment [3] (average, MPN samples vs normal controls, P<0.0001) came to 4 fold. The “IC50 lower in MPN samples with impaired RAD51 foci formation compared to those without” value in experiment [3] (on average, p = 0.028) turned out to be 3 fold. The “inhibition of certain kinases” value in experiment [2] is given as “might also inhibit certain kinases”.
As to `CN(C)CC(=O)Nc1ccc2[nH]c(=O)c3ccccc3c2c1` [PJ-34], the “inhibition of certain kinases” value in experiment [2] is reported as “might also inhibit certain kinases”.

Source of the values: publication PMC5041297 (Clinical cancer research : an official journal of the …, 2016).
